Laboratory results published in article PMC9064241 (RSC Advances, 2019).
One block for each molecule: values may come before it.

Assays:
[1] = system: FFA4; details: read-out: EC50 as natural FFA4 agonist; literature retrieval; cited from earlier work
[2] = system: HT29 cells; assay: DMR desensitization assay in HT29 cells; format: cell-based; details: Homo sapiens, HT-29, read-out: HT 29 cell Desensitization IC50
[3] = system: CHO-K1 cells; assay: DMR agonist assay in parental CHO-K1 cells; format: cell-based, Chinese hamster
Procedure, shortened: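 Parental CHO-K1 cells were grown in Ham's F12K with 10% FBS, then seeded on biosensor microplates overnight to a confluent monolayer. Cells were washed twice and held 1–2 h in HBSS, 10 mM HEPES, pH 7.2, 0.1% BSA. After a 2 min baseline, the test compound, diluted in the same buffer, was added. Label-free DMR was recorded for 1 h.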

[4] = target: T1, human FFA4 (Homo sapiens, UniProt Q5NUL3); assay: DMR agonist assay in CHO-FFA4 cells; format: cell-based; details: for DMR response in CHO-FFA4 cells: 100 μM ALA, 12.5 μM GW9508, 10 μM TAK875 (Fig. 2A); for EC50: CHO-FFA4 cell, EC50, NPs-derived FFA4 agonists, DMR, CHO-FFA4 cells; for Selectivity between FFA4 and FFA1: comparison of DMR activity in CHO-FFA4 and CHO-FFA1 cells; for DMR response relative to the TUG891-induced response: screening of 140 natural compounds in CHO-FFA4 cells, of the TUG891-induced response (∼80 pm)
T1 sequence (Q5NUL3 1-361): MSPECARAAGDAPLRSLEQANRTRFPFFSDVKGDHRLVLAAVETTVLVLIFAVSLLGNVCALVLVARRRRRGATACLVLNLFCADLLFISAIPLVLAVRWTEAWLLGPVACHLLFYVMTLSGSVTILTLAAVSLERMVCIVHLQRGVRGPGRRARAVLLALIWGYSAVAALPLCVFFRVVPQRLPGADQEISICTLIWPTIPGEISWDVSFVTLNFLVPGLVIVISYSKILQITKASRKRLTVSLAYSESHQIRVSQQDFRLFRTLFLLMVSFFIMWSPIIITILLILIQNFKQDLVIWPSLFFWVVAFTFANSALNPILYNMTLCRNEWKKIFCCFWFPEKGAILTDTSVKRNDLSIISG

[5] = target: T2, human FFA1 (Homo sapiens, UniProt O14842); assay: DMR agonist assay in CHO-FFA1 cells; format: cell-based; details: for EC50: CHO-FFA1 cell, EC50, NPs-derived FFA4 agonists
T2 sequence (O14842 whole entry): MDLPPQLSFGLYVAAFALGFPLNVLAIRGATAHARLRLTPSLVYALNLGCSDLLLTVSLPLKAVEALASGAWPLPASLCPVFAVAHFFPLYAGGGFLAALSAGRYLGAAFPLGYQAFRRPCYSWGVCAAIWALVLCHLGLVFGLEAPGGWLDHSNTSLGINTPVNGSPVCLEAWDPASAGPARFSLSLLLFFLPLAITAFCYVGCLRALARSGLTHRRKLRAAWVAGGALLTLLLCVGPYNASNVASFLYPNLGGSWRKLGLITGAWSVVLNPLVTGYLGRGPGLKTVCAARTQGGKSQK

[6] = target: T2, human FFA1; assay: DMR desensitization assay in CHO-FFA1 cells; format: cell-based; details: CHO-FFA1 cell Desensitization IC50, IC50 to desensitize the DMR of 1 μM GW9508 in CHO-FFA1 cells
[7] = target: T1, human FFA4; assay: FLIPR calcium flux assay in CHO-FFA4 cells; format: cell-based; details: acetylshikonin 100 μM, TUG891 15 μM
[8] = system: HT29 cells; assay: DMR agonist assay in HT29 cells; format: cell-based, Human; details: for EC50: Homo sapiens, HT-29, read-out: HT29 cell, EC50, NPs-derived FFA4 agonists, DMR, HT29 cells
[9] = target: T1, human FFA4; assay: DMR desensitization assay in CHO-FFA4 cells; format: cell-based

Structure (SMILES): CC(C)=CCC/C(C)=C/CC/C(C)=C/Cc1c(O)cc(C)c(C(=O)O)c1O [grifolic acid]
EC50 [1]: > 30 µM

Structure (SMILES): Cc1ccc(-c2ccc(F)cc2COc2ccc(CCC(=O)O)cc2)cc1 [TUG891]
IC50 [2]: 0.48 ± 0.12 µM | DMR response in parental CHO-K1 cells [3]: neither GSK137647A (Fig. 2F) nor TUG891 (data not shown) produced detectable DMR events

DMR response in CHO-FFA4 cells [4]: minor response | Agonist efficacy in CHO-FFA1 cells compared with ALA [5]: partial agonism
Structure (SMILES): O=C(O)CCc1ccc(NCc2cccc(Oc3ccccc3)c2)cc1 [GW9508]
IC50 [2]: 12 ± 2.12 µM | DMR response in parental CHO-K1 cells [3]: negligible DMR response | IC50 [6]: 0.14 ± 0.01 µM

Ca2+ response in CHO-FFA4 cells [7]: produced a Ca^2+ response | EC50 [4]: 10.2 ± 2.95 µM | Selectivity between FFA4 and FFA1 [4]: non-selective | DMR response relative to the TUG891-induced response [4]: greater than 30% | EC50 [5]: 6.17 ± 2.81 µM | EC50 [8]: 2.82 ± 0.39 µM
Structure (SMILES): CC(=O)O[C@H](CC=C(C)C)C1=CC(=O)c2c(O)ccc(O)c2C1=O [Acetylshikonin, acetylshikonin]

Structure (SMILES): CCCCCCCCCCCCCC[C@@H](O)[C@@H](O)[C@@H](N)CO [phytosphingosine]
EC50 [1]: 33.4 µM

EC50 [4]: 38.2 ± 5.02 µM | Selectivity between FFA4 and FFA1 [4]: selectivity on FFA4 | DMR response relative to the TUG891-induced response [4]: greater than 30% | EC50 [5]: > 100 µM | EC50 [8]: ~39 µM
Structure (SMILES): Cc1cc(O)c2c(c1)C(=O)c1cc(O)cc(O)c1C2=O [Emodin, emodin]

DMR response in CHO-FFA4 cells [4]: did not induce any response
Structure (SMILES): Cc1cc(OCCCS(C)(=O)=O)cc(C)c1-c1cccc(COc2ccc3c(c2)OC[C@H]3CC(=O)O)c1 [TAK875]
IC50 [2]: > 20 µM | DMR response in parental CHO-K1 cells [3]: negligible DMR response | DMR response in HT29 cells ([8]; TAK875 at 10 μM, MEDICA16): did not induce an observable signal | IC50 [9]: > 20 µM
